Experimental data published in the EternaBench riboswitch data.

System: MS2 coat protein
Assay: apparent Kd, MS2 coat protein; higher = weaker binding; RNA-MaP array; FMN 200 µM where present
Procedure, shortened: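 Green signal was scaled to red-channel RNA signal and control-cluster median Fmax, and the apparent Kd was taken as the median of filtered per-cluster binding-curve fits. The binding series used SNAP-549-labelled MS2 coat protein from 0.7 or 1.5 nM, doubling to 3 µM, on designs transcribed by stalled E. coli RNA polymerase on Illumina sequencing-chip clusters. Each series ran without and then with constant ligand in 100 mM Tris-HCl pH 7.5, 80 mM KCl, 4 mM MgCl2, BSA, DTT, yeast tRNA and Tween-20.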

[1] = designed as: OFF switch for flavin mononucleotide, no ligand
[2] = ligand present: flavin mononucleotide, designed as: OFF switch for flavin mononucleotide
[3] = ligand present: flavin mononucleotide, designed as: ON switch for flavin mononucleotide
[4] = designed as: ON switch for flavin mononucleotide, no ligand

## GUUUAGUGAGGAUAUGUGGCGUAGAUCGAGCGCGGUCGGCUACAGAAGGCACAUGAGGAUCACCCAUGUUUCUC
[1]
  apparent Kd: 59.5 nM
[2]
  apparent Kd: 372 nM

## GUUUCACAUGAGGAUCACCCAUGUGAGGAUAUCGAUUUGUUAACCGUAGUUAAUAGAUCGAGAAGGCGCGUGAU
[1]
  apparent Kd: 70.6 nM
[2]
  apparent Kd: 68.8 nM

## GUUUUCGCAUGAGGAUAUGCUCGCAUUUUAAGAGCAGAAGGUAUGUCUUUAGACAUGAGGAUCACCCAUGUAUUUAUCAUUGAA
[3]
  apparent Kd: 28.2 nM

## UAAAAGACUAGUAUGGUAACGAUCACAUGAGGAUCACCCAUGUAGGAUAUGAGCAGAAAAUCUGCUCAGAAGGACAUGCUAGUC
[1]
  apparent Kd: 5.8 nM
[2]
  apparent Kd: 9.08 nM

## UAAAAGCGAGGAUAUACAUGAGGAUCACCCAUGUGAAAGAAAAAUAAAAAAAAAAAAAGUAGAAGGCGCUAAAA
[1]
  apparent Kd: 62.1 nM
[2]
  apparent Kd: 58.4 nM

## UAAAUUUUAUGAUAUUAUGACAUUAGAAGGCUAUACAUGUUGAUACAUGAGGAUCACCCAUGUAUAGAGGAUAUAGACAAUUAU
[1]
  apparent Kd: 44.1 nM
[2]
  apparent Kd: 100 nM

## UAAAUUUUAUGAUAUUAUGACAUUAGAAGGCUGUACAUGUUGAUACAUGAGGAUCACCCAUGUAUAGAGGAUAUAGACAAUUAU
[1]
  apparent Kd: 40.5 nM
[2]
  apparent Kd: 92.6 nM

## UAAAUUUUGUAAGGAUAUACACGAGAUUCAAGUGUAGAAGGUACUUACAUGAGGAUCACCCAUGUAUACAUGGAUACUAGAUAU
[4]
  apparent Kd: 209 nM
[3]
  apparent Kd: 103 nM

## UAAGUCUAAUGAGGAUAUCGUUAUCAAAGAUAAUGAGAAGGCAUACAAUCAUGAGGACAUGAGGAUCACCCAUGUUGUGACCAU
[4]
  apparent Kd: 40.9 nM
[3]
  apparent Kd: 17.6 nM

## UAAGUUUUGGUAGGAUAUACUUUAAAUUUCUCUAUCCAUACAUGAGGAUCACCCAUGUUUACAUUGUAGAAGGACCUUUAUGUU
[1]
  apparent Kd: 36.8 nM
[2]
  apparent Kd: 34 nM

## UAAUAAAGUGUGAGGAUAUGCUGGUCGAUAGAUCAGCAGAAGGCACAUGAGGAUCACCCAUGUAAUAUAUUUUA
[1]
  apparent Kd: 57.9 nM
[2]
  apparent Kd: 247 nM

## UAAUAAUAAUAAUAGCAGAAUUACAUGAGGAUCACCCAUGUAUAGGAUAUCGUCAGGAAUACUGACGAGAAGGAUACAUACUGC
[1]
  apparent Kd: 17.8 nM
[2]
  apparent Kd: 25.6 nM

## UAAUAAUAGCAAGGAUAUAGUUAUUAUAAUAUACUAGAAGGUGCACAUGAGGAUCACCCAUGUUUUAUAAUUUGUAAUUUAAAU
[1]
  apparent Kd: 29 nM
[2]
  apparent Kd: 22.4 nM

## UAAUAGUAUGUUAGGAUAUGCUGGUCCUUGGAUCAGCAGAAGGAACAUGAGGAUCACCCAUGUAGACUAUUUUA
[1]
  apparent Kd: 15.5 nM
[2]
  apparent Kd: 30 nM

## UAAUCAUGUCCGUAUGUUUUCAGAGAGGAUAUACAUGCGGGCACCUUAACAUGAGGAUCACCCAUGUAGAAGGCUCUGAAAAUG
[1]
  apparent Kd: 97.3 nM
[2]
  apparent Kd: 22.5 nM

## UAAUCUCAGAUAGGAUAUAUAGGAUAACUUAAGACCUAACAUGAGGAUCACCCAUGUGAUUAUUCGUAGAAGGAUCAUUGAACU
[4]
  apparent Kd: 254 nM
[3]
  apparent Kd: 251 nM

## UAAUCUCAGAUAGGAUAUAUAGGAUGAUUUAAGACUGAACAUGAGGAUCACCCAUGUGAUUAUCUGUAGAAGGAUCAAUGACCC
[4]
  apparent Kd: 389 nM
[3]
  apparent Kd: 348 nM

## UAAUCUGGUCAGGAUAUCGGUGCACAGUGCACAGGAGAAGGGACCACAUGAGGAUCACCCAUGUAGGCUCUCCU
[1]
  apparent Kd: 17.8 nM
[2]
  apparent Kd: 24.4 nM

## UAAUUAAUAAGAUCAAUUAAUUAACAUGAGGAUCACCCAUGUGAGGAUAUCAGCUCGAUUAGAGCUGAGAAGGCACAAUAAUUA
[1]
  apparent Kd: 43.2 nM
[2]
  apparent Kd: 102 nM

## UACAAUGGAGGAUAUAUGGUCAUACACAUGAGGAUCACCCAUGUCGCGAGUCGUGUAUCCAUAGAAGGCUGUAGUG
[1]
  apparent Kd: 13.7 nM
[2]
  apparent Kd: 15.6 nM

## UACAGCGUAGAUAAUAAUGAUUACAUGAGGAUCACCCAUGUAUAGGAUAUGCAGUGGAAUACACUGCAGAAGGAUACAUCGCUG
[1]
  apparent Kd: 17 nM
[2]
  apparent Kd: 37 nM

## UACAUGAGGAUCACCCAUGUUUUGUCGUGUAUGGUAUUUAUCUAGGAUAUCAAUUGAGUUAUUUAUGAGAAGGAGAAUAUUAAU
[1]
  apparent Kd: 41.7 nM
[2]
  apparent Kd: 44 nM

## UACAUGAGGAUCACCCAUGUUUUGUCGUGUAUGGUAUUUAUCUAGGAUAUCAUUUUAGUUAGUUAUGAGAAGGAGAAUAUUAAU
[1]
  apparent Kd: 32.2 nM
[2]
  apparent Kd: 31.6 nM

## UACAUGAGGAUCACCCAUGUUUUGUCGUGUAUGGUAUUUAUCUAGGAUAUCAUUUUAUUUAGUUAUGAGAAGGAGAAUAUUAAU
[1]
  apparent Kd: 28.9 nM
[2]
  apparent Kd: 34.4 nM

## UACGCCUAGGAGAAGGGCCCACUAUAGGGUAAAUGCUGUUCUCACAUGAGGAUCACCCAUGUGCGGCAGGAUAUCCACGCGUAC
[1]
  apparent Kd: 8.25 nM
[2]
  apparent Kd: 39 nM

## UACUGACAUGAGGAUCACCCAUGUGAGGAUAUUCUCCUGCUAAAUUAAUGGUGGGUGUGAAGAAGGCACAAGGA
[1]
  apparent Kd: 37.3 nM
[2]
  apparent Kd: 120 nM

## UACUGGAUUGUAGACGCGUUGCGACGAGAAGGUACACAUGAGGAUCACCCAUGUCGAGUGGGAGGUAAGGAUAUUGGAUGGCGU
[4]
  apparent Kd: 293 nM
[3]
  apparent Kd: 211 nM

## UAGAAGUCAGGAUAUCCAUGGCGGCACUUGCGUGGUGGCGUGGAGAAGGGACAUGAGGAUCACCCAUGUAAAGC
[1]
  apparent Kd: 48.7 nM
[2]
  apparent Kd: 37 nM

## UAGAAGUCAGGAUAUCCAUGGCGGCACUUGCGUGGUGGCGUGGAGAAGGGACAUGAGGAUCACCCAUGUAAAGU
[1]
  apparent Kd: 53.3 nM
[2]
  apparent Kd: 48.5 nM

## UAGAAGUCAGGAUAUCCUGCUCGUCACUUGCGUGAUGAGUAGGAGAAGGGACAUGAGGAUCACCCAUGUAAAGG
[1]
  apparent Kd: 188 nM
[2]
  apparent Kd: 258 nM

## UAGAAUCGAGGAUAUACAUGAGGAUCACCCAUGUGUUGCCGCGUGAUGUGUUUGUCAGGUAGAAGGCGAUUAUA
[1]
  apparent Kd: 64.4 nM
[2]
  apparent Kd: 266 nM

## UAGCCUGUAGGAGUGGAAGCCGGUAGAAGGCAGCAUUGAUGGACCGACAUGAGGAUCACCCAUGUUGAGGAUAUACCGGGCACU
[1]
  apparent Kd: 39.3 nM
[2]
  apparent Kd: 247 nM

## UAGGGCUUGGGCAGAAGGGUUACAUGAGGAUCACCCAUGUACAGAAGGAGAGCCUUGGGAAAGCUCUAGGAUAUGUCUAUGGGU
[1]
  apparent Kd: 9.93 nM
[2]
  apparent Kd: 6.66 nM

## UAGUAGAUCCGAGGAUAUACAAUCCGGAAACGGUACAUGAGGAUCACCCAUGUAGAAGGCGGAUCUACAGGUACUAAAGUACCC
[1]
  apparent Kd: 5.89 nM
[2]
  apparent Kd: 8.32 nM

## UAGUCGGAGACAGGAUAUGUGACUGCAUAGUGCACAGAAGGGUCUACAUGAGGAUCACCCAUGUCACCGACCACCAAACAACAA
[4]
  apparent Kd: 552 nM
[3]
  apparent Kd: 33.3 nM

## UAGUGAUUGCAAGGAUAUGCUAGUUUUUAUUUGUGUUUGAUAUCUAACAUGAGGAUCACCCAUGUGCAGAAGGUGCUUGAUUUG
[4]
  apparent Kd: 87.8 nM
[3]
  apparent Kd: 107 nM

## UAGUGAUUGCAAGGAUAUGCUUAUGUUUAAUUUUUUUUAAUAUCUAACAUGAGGAUCACCCAUGUGCAGAAGGUGCUUGAUUUG
[4]
  apparent Kd: 66.1 nM
[3]
  apparent Kd: 58.7 nM

## UAUAAUCGAGGAUAUACAUGAGGAUCACCCAUGUGUUGCCGCGUGAUGUGUUUGUCAGGUAGAAGGCGAUUAUA
[1]
  apparent Kd: 200 nM
[2]
  apparent Kd: 43.8 nM

## UAUAGACAUGAGGAUCACCCAUGUAAGGAUAUCGGUACUAAUGGUAUAAUCUACUUAGCGAGAAGGUACAAUGU
[1]
  apparent Kd: 31 nM
[2]
  apparent Kd: 30.6 nM

## UAUAGUGGCGUAGGAUAUCUGCGUACAUGAGGAUCACCCAUGUCUCCCAGCAGCUGAUCUGGGACAGAGAAGGGCGACCGCAUA
[4]
  apparent Kd: 157 nM
[3]
  apparent Kd: 63.6 nM

## UAUAUACAUGAGGAUCACCCAUGUAAGGAUAUGCAUUAUUAUUAUUAUUAUUAUUAUAGCAGAAGGUACAAUAU
[1]
  apparent Kd: 32.1 nM
[2]
  apparent Kd: 31.3 nM

## UAUAUAUAGUAAGGAUAUAUAUUUUUUUUUUAAAUAGAAGGUACAGACAUGAGGAUCACCCAUGUUAUAAUAUGGACAUGUGGA
[1]
  apparent Kd: 99 nM
[2]
  apparent Kd: 136 nM

## UAUAUAUAGUAAGGAUAUGUAAUUAUUCUAUAAACAGAAGGUACUGACAUGAGGAUCACCCAUGUUUUAGUGUGGGCAUGUAGA
[1]
  apparent Kd: 43.4 nM
[2]
  apparent Kd: 46 nM

## UAUAUAUAGUAAGGAUAUGUAAUUAUUUUACAAACAGAAGGUACUGACAUGAGGAUCACCCAUGUUUUAGUGUGGGCAUGUAGA
[1]
  apparent Kd: 47.3 nM
[2]
  apparent Kd: 54.4 nM

## UAUAUAUAGUAAGGAUAUGUAAUUGUUUUAUAAACAGAAGGUACUGACAUGAGGAUCACCCAUGUUUUAGUGUGGGCAUGUAGA
[1]
  apparent Kd: 57.4 nM
[2]
  apparent Kd: 78.8 nM

## UAUAUAUAGUAAGGAUAUGUAUAUAGUUUAUAAACAGAAGGUACUGACAUGAGGAUCACCCAUGUUUUAGUGUGGGCAUGUAGA
[1]
  apparent Kd: 77.9 nM
[2]
  apparent Kd: 99.5 nM

## UAUAUAUAGUAAGGAUAUGUAUAUAUGUUAUAAACAGAAGGUACUGACAUGAGGAUCACCCAUGUUUUAGUGUGGGCAUGUAGA
[1]
  apparent Kd: 66.2 nM
[2]
  apparent Kd: 96 nM

## UAUAUAUAGUAAGGAUAUGUAUUAAUUUUGUAAACAGAAGGUACUGACAUGAGGAUCACCCAUGUUUUAGUGUGGGCAUGUAGA
[1]
  apparent Kd: 130 nM
[2]
  apparent Kd: 208 nM

## UAUAUAUAGUAAGGAUAUGUAUUUAGUUUAUAAACAGAAGGUACUGACAUGAGGAUCACCCAUGUUUUAGUGUGGGCAUGUAGA
[1]
  apparent Kd: 87.7 nM
[2]
  apparent Kd: 127 nM

## UAUAUUAUUAUAGGAUAUGGAUAUGAUGCAUAUCCAGAAGGGUGAUUAUAAUAUUUUCUGUACAUGAGGAUCACCCAUGUUUAU
[4]
  apparent Kd: 141 nM
[3]
  apparent Kd: 41.6 nM

## UAUCUGUGAGGAUAUCCGGGCCCGGGCGAAAGCCCGGGCCCGGAGAAGGCACAUGAGGAUCACCCAUGUGACCU
[1]
  apparent Kd: 14.8 nM
[2]
  apparent Kd: 19.1 nM

## UAUGCGAGAGGAUAUACAUGAGGAUCACCCAUGUGUCCGACACAAUUCAGUUGCAUAUGUAGAAGGCUUGCGAC
[1]
  apparent Kd: 14.4 nM
[2]
  apparent Kd: 19.6 nM

## UAUGGUUAAGUCAGGAUAUGCUCAUAGAGGUCUGUGCAGAAGGGACAUGAGGAUCACCCAUGUAUGGUCGUGUU
[1]
  apparent Kd: 254 nM
[2]
  apparent Kd: 237 nM

## UAUUCUAGAUAGGAUAUACUUUUUUUUUUUUUCGUAGAAGGAUCUACAUGAGGAUCACCCAUGUUUUCAGCAGU
[1]
  apparent Kd: 44.5 nM
[2]
  apparent Kd: 38.4 nM

## UAUUUAUUAGAGAAGGUACAUACAAUUAACAACAUACAUGAGGAUCACCCAUGUUGGUGAAUAAGUAAGGAUAUUUAAUACUUU
[1]
  apparent Kd: 31.3 nM
[2]
  apparent Kd: 17.6 nM
